In ChEMBL document CHEMBL5712091, “Role of the GLUT1 Glucose Transporter in Postnatal CNS Angiogenesis and Blood-Brain Barrier Integrity” (Circ Res, 2020):
Activity calls are given as the source filed them. The rule behind the calls is not given here.

Assays:
BEND3 [1] = test: Inhibition of GLUT in mouse BEND3 cells assessed as decrease in cell migration at 20 micromol/L; format: cell-based; details: dose 20.0 µmol/L
BEND3 [2] = test: Inhibition of GLUT in mouse BEND3 cells assessed as decrease in cell proliferation at 20 micromol/L; format: cell-based; details: dose 20.0 µmol/L
BEND3 [3] = test: Inhibition of GLUT in mouse BEND3 cells assessed as decrease of [14C]-3-O-methylglucose transport at 20 micromol/L after 2 hrs by glucose transport assay; format: cell-based; details: dose 20.0 µmol/L
In short: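 bEND3 cells were treated with inhibitor or DMSO vehicle for 24 hrs, then held in serum-free DMEM for 2 hrs at 37°C with inhibitor or vehicle and washed. Uptake ran 30 min in DPBS with 20 mM 3-O-methylglucose plus 1 µCi/ml 14C-3MG, still with inhibitor. It was stopped with ice-cold 50 mM glucose in PBS, cells lysed in 0.1 N NaOH, and counted by LSC; triplicate.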

[4] = molecular target: T1, Solute carrier family 2, facilitated glucose transporter member 1 (Mus musculus) (UniProt P17809); test: Inhibition of GLUT1 in mouse BEND3 cells assessed as reduced phosphorylation of mTORC1 at 20 nmol/L by Western blot analysis; format: cell-based
T1 sequence (whole entry): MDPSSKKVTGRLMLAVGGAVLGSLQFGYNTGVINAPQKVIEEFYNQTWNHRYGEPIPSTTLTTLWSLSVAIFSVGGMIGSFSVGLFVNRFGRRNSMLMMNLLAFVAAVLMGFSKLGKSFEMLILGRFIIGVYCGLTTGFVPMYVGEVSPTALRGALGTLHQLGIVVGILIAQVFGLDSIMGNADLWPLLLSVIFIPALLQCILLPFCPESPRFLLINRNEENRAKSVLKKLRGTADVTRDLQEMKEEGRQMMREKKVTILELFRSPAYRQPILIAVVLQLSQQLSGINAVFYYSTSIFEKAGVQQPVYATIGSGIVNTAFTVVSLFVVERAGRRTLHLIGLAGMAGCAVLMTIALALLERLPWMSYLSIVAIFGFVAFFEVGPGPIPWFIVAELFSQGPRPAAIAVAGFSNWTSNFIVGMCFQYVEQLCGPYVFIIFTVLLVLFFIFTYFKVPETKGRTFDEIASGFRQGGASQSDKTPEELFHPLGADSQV

[5] = molecular target: T1, Solute carrier family 2, facilitated glucose transporter member 1 (Mus musculus); test: Inhibition of GLUT1 in mouse BEND3 cells assessed as activation of AMPK at 20 nmol/L by Western blot analysis; format: cell-based
In short: (§1)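 bEND3 lysed in Laemmli buffer, denatured 5 min at 95°C, and 15 µg protein run on 4-20% gels and transferred to PVDF. Probed overnight in 5% milk/TBST with antibodies to phospho-AMPKα (Thr172), AMPKα, p53 and p21, with β-actin.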

[6] = molecular target: T2, Solute carrier family 2, facilitated glucose transporter member 1 (Homo sapiens) (UniProt P11166); test: Inhibition of GLUT1 in human brain microvascular endothelial cells assessed as decrease in glycolysis at 20 nmol/L; details: Endothelial cell
T2 sequence (whole entry): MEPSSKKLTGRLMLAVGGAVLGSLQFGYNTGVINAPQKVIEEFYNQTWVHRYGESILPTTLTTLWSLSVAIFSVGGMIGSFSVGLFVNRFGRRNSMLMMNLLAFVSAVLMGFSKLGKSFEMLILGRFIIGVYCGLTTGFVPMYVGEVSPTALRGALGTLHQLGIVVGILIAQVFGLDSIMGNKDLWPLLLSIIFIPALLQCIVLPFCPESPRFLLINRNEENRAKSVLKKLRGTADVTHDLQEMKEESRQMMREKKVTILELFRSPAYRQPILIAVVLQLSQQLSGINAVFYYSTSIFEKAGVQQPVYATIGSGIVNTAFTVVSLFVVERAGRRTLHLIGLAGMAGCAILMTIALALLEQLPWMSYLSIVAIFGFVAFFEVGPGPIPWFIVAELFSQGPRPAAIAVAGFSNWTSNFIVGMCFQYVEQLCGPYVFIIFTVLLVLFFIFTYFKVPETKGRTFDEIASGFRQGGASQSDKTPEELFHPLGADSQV
In short: (§2)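 Glycolytic flux read as 3H2O release: cells kept 2 hrs in culture medium containing D-[5-3H]-glucose at 0.4 µCi/ml final. Supernatant sealed in glass vials, 3H2O captured over 48 h at 37°C on water-soaked paper in hanging wells, then counted by scintillation. Inhibitor exposure 24 hrs from the day after seeding.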

[7] = molecular target: T2, Solute carrier family 2, facilitated glucose transporter member 1 (Homo sapiens); test: Inhibition of GLUT1 in human retinal microvascular endothelial cells assessed as decrease in sprouting angiogenesis; format: cell-based; details: Endothelial cell
In short: (§3)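 Spheroids of 1000 ECs per 25 µl hanging drop formed overnight in 20% methylcellulose/EGM2, then embedded in 5 mg/ml fibrinogen gel in EGM2 with or without inhibitor and/or 1 µg/ml mitomycin C. Same medium overlaid on gel. Fixed with 4% PFA after 24 hrs and photographed.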

[8] = molecular target: T2, Solute carrier family 2, facilitated glucose transporter member 1 (Homo sapiens); test: Inhibition of GLUT1 in HUVEC assessed as sprouting angiogenesis at 40 nmol/L in presence of mitomycin C; format: cell-based; in short: as §3
[9] = molecular target: T1, Solute carrier family 2, facilitated glucose transporter member 1 (Mus musculus); test: Inhibition of GLUT1 in mouse BEND3 cells assessed as decrease in [14C]-3-O-methylglucose transport after 2 hrs by glucose transport assay; format: cell-based
In short: (§4)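 Cells pre-held 2 hrs at 37°C in serum-free DMEM with inhibitor or DMSO vehicle, DPBS-washed, then given 20 mM 3-O-methylglucose carrying 1 µCi/ml [14C]-3MG in DPBS plus inhibitor for 30 min uptake. Stopped and washed with ice-cold 50 mM glucose in PBS, lysed in 0.1 N NaOH, counted by liquid scintillation. Triplicate measurements.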

[10] = molecular target: T1, Solute carrier family 2, facilitated glucose transporter member 1 (Mus musculus); test: Inhibition of GLUT1 in mouse BEND3 cells assessed as increase in p53/p21 ratio at 20 nmol/L by Western blot analysis; format: cell-based; in short: as §1
[11] = molecular target: T2, Solute carrier family 2, facilitated glucose transporter member 1 (Homo sapiens); test: Inhibition of GLUT1 in HUVEC assessed as decrease in sprouting angiogenesis at 40 nmol/L; format: cell-based; in short: as §3
[12] = molecular target: T1, Solute carrier family 2, facilitated glucose transporter member 1 (Mus musculus); test: Inhibition of GLUT1 in mouse BEND3 cells assessed as reduced phosphorylation of RPS6 at 20 nmol/L by Western blot analysis; format: cell-based
[13] = molecular target: T1, Solute carrier family 2, facilitated glucose transporter member 1 (Mus musculus); test: Inhibition of GLUT1 in mouse BEND3 cells assessed as complete inhibition of [14C]-3-O-methylglucose transport at 20 nmol/L after 2 hrs by glucose transport assay; format: cell-based; in short: as §4
[14] = molecular target: T2, Solute carrier family 2, facilitated glucose transporter member 1 (Homo sapiens); test: Inhibition of GLUT1 in human brain microvascular endothelial cells assessed as decrease in sprouting angiogenesis; details: Endothelial cell, dose 20.0 nmol/L; in short: as §3
[15] = molecular target: T1, Solute carrier family 2, facilitated glucose transporter member 1 (Mus musculus); test: Inhibition of GLUT1 in mouse BEND3 cells assessed as decrease in glycolysis at 20 nmol/L relative to cytochalasin B; format: cell-based; details: time 2.0 hrs; in short: as §2
[16] = molecular target: T1, Solute carrier family 2, facilitated glucose transporter member 1 (Mus musculus); test: Inhibition of GLUT1 in mouse BEND3 cells assessed as cell migration at 20 nmol/L by scratch wound assay in presence of mitomycin C; format: cell-based
In short: (§5)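 Confluent monolayers, pre-treated 24 hrs with inhibitor or 1 µg/ml mitomycin C where indicated, scratched with a pipette tip and imaged (T0). Then incubated in EGM2 and fixed with 4% PFA when control closure was near complete. Gap areas measured; closure % = (1 − Tx gap/T0 gap) × 100.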

[17] = molecular target: T1, Solute carrier family 2, facilitated glucose transporter member 1 (Mus musculus); test: Inhibition of GLUT1 in mouse primary endothelial cells assessed as decrease in glucose transport; format: cell-based; details: Endothelial cell
[18] = molecular target: T1, Solute carrier family 2, facilitated glucose transporter member 1 (Mus musculus); test: Inhibition of GLUT1 in mouse BEND3 cells assessed as slight decrease in cell migration at 20 nmol/L by scratch wound assay; format: cell-based; in short: as §5
[19] = molecular target: T1, Solute carrier family 2, facilitated glucose transporter member 1 (Mus musculus); test: Inhibition of GLUT1 in mouse BEND3 cells assessed as increase in AMP/ATP ratio at 20 nmol/L; format: cell-based
[20] = molecular target: T2, Solute carrier family 2, facilitated glucose transporter member 1 (Homo sapiens); test: Inhibition of GLUT1 in HUVEC assessed as decrease in glycolysis; format: cell-based; in short: as §2
[21] = molecular target: T1, Solute carrier family 2, facilitated glucose transporter member 1 (Mus musculus); test: Inhibition of GLUT1 in mouse BEND3 cells assessed as reduced phosphorylation of S6K1 at 20 nmol/L by Western blot analysis; format: cell-based
[22] = molecular target: T1, Solute carrier family 2, facilitated glucose transporter member 1 (Mus musculus); test: Inhibition of GLUT1 in mouse BEND3 cells assessed as decrease in cell proliferation at 20 nmol/L; format: cell-based
In short: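 Proliferation measured after 24 hrs of inhibitor as [6-3H]-thymidine incorporation: 2 hrs with 1 µCi/ml final in culture medium, ethanol fixation 15 min at 4°C, 10% TCA precipitation, 0.1 N NaOH lysis, and scintillation counting.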

[23] = molecular target: T1, Solute carrier family 2, facilitated glucose transporter member 1 (Mus musculus); test: Inhibition of GLUT1 in mouse primary endothelial cells assessed as decrease in glycolysis; format: cell-based; details: Endothelial cell; in short: as §2
[24] = molecular target: T2, Solute carrier family 2, facilitated glucose transporter member 1 (Homo sapiens); test: Inhibition of GLUT1 in HUVEC assessed as decrease in glucose transport; format: cell-based; in short: as §4
[25] = molecular target: T2, Solute carrier family 2, facilitated glucose transporter member 1 (Homo sapiens); test: Inhibition of GLUT1 in human retinal microvascular endothelial cells assessed as decrease in glycolysis at 20 nmol/L; format: cell-based; details: Endothelial cell, time 2.0 hrs; in short: as §2
[26] = molecular target: T1, Solute carrier family 2, facilitated glucose transporter member 1 (Mus musculus); test: Inhibition of GLUT1 in mouse BEND3 cells assessed as reduction in glycolytic metabolite at 20 nmol/L; format: cell-based

## C=C1[C@@H](C)[C@H]2[C@H](Cc3ccccc3)NC(=O)[C@]23OC(=O)/C=C/[C@H](O)CCC[C@@H](C)C/C=C/[C@H]3[C@@H]1O
BEND3 [1]
  inhibition: Active
BEND3 [2]
  inhibition: Active
BEND3 [3]
  inhibition: Active

## Cc1c(NC(=O)c2cc(C(N)=O)nc3cc(F)ccc23)c(C(F)(F)F)nn1Cc1ccc(C#N)cc1
[4]
  inhibition: Active
[5]
  inhibition: Active
[6]
  inhibition: Active
[7]
  inhibition: Active
[8]
  inhibition: inactive
[9]
  inhibition: Active
[10]
  inhibition: Active
[11]
  inhibition: Active
[12]
  inhibition: Active
[13]
  inhibition: Active
[14]
  inhibition: Active
[15]
  inhibition: Active
[16]
  inhibition: inactive
[17]
  inhibition: Active
[18]
  inhibition: Active
[19]
  inhibition: Active
[20]
  inhibition: Active
[21]
  inhibition: Active
[22]
  inhibition: 40%
[23]
  inhibition: Active
[24]
  inhibition: Active
[25]
  inhibition: Active
[26]
  inhibition: Active
